Calls of active or inactive are those of the source. The rule behind the calls is not given here.
Columns and labels:
[1] = (§1) Cytotoxicity against human HepG2 cells assessed as inhibition of cell growth after 48 hrs by LDH assay; format: cell-based; details: HepG2 cells
Plasmodium falciparum [2] = assay: Resistance index, ratio of IC50 for asexual intraerythrocytic ring stage of chloroquine-resistant Plasmodium falciparum W2 infected in human O+ erythrocytes to IC50 for asexual intraerythrocytic ring stage of chloroquine-sensitive Plasmodium falciparum 3D7 infected in human O+ erythrocytes; format: functional
Plasmodium falciparum [3] = assay: Antiplasmodial activity against asexual intraerythrocytic ring stage of antifolate-resistant Plasmodium falciparum HB3 infected in human O+ erythrocytes assessed as inhibition of parasitic proliferation after 96 hrs by SYBR Green-1 based fluorescence assay; format: functional, organism-based; details: HB3, 96 h
Plasmodium falciparum [4] = assay: Antiplasmodial activity against asexual intraerythrocytic ring stage of chloroquine-sensitive Plasmodium falciparum 3D7 infected in human O+ erythrocytes assessed as inhibition of parasitic proliferation after 96 hrs by SYBR Green-1 based fluorescence assay; format: functional, organism-based; details: 3D7, 96 h
HepG2 [5] = assay: as §1; format: cell-based; details: hepg2, 48 h
Plasmodium falciparum [6] = assay: Plasmocidal activity against intraerythrocytic early trophozoitic stage of chloroquine-sensitive Plasmodium falciparum 3D7 infected in human O+ erythrocytes assessed as cessation of nuclear division at IC90 after 24 hrs by SYBR Green I-based flow cytometry; format: functional, organism-based
[7] = Selectivity index, ratio of GI50 for human HepG2 cells to IC50 for asexual intraerythrocytic ring stage of chloroquine-sensitive Plasmodium falciparum 3D7 infected in human O+ erythrocytes; format: functional
Plasmodium falciparum [8] = assay: Antiplasmodial activity against asexual intraerythrocytic ring stage of chloroquine-resistant Plasmodium falciparum W2 infected in human O+ erythrocytes assessed as inhibition of parasitic proliferation after 96 hrs by SYBR Green-1 based fluorescence assay; format: functional, organism-based; details: W2, 96 h
Plasmodium falciparum [9] = assay: Plasmocidal activity against intraerythrocytic chloroquine-sensitive Plasmodium falciparum 3D7 infected in human O+ erythrocytes assessed as inhibition of parasitic proliferation at IC90 after 24 to 96 hrs by flow cytometry; format: functional, organism-based
HepG2 [10] = assay: Cytotoxicity against human HepG2 cells assessed as cell viability at 5000XIC50 for Plasmodium falciparum 3D7 after 48 hrs by LDH assay; format: cell-based; details: hepg2, 48 h
Plasmodium falciparum [11] = assay: Gametocytocidal activity against Plasmodium falciparum NF54-Mal8p1.16-GFP-Luc late (4 to 5) gametocyte assessed as inhibition of parasite viability at 5 uM after 48 hrs by luciferase reporter assay; format: functional, organism-based
Summary of the method: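 NF54 luciferase reporter line; gametocytogenesis induced in glucose-free medium under hypoxia without shaking, with daily medium changes. Mature stage IV/V gametocytes were used on day 10, at 2% gametocytemia and 2% hematocrit. Compound at 5 µM for 48 h, hypoxic, 37 °C, in triplicate; three biological repeats. Read-out was luciferase in lysates with luciferin substrate.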

[12] = Inhibition of NP-40-mediated beta-hematin formation at 1 mM after 5 hrs by pyridine-ferrichrome method; format: functional
Summary of the method: (§2)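 NP-40 detergent (305.5 µM), water and DMSO mixed with compound over a concentration range. Incubated 5 h at 37 °C with hematin in 1 M acetate buffer, pH 4.8, with occasional shaking. β-Hematin measured by the pyridine-ferrichrome method, absorbance at 405 nm. Three biological repeats in triplicate.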

[13] = Inhibition of NP-40-mediated beta-hematin formation after 5 hrs by pyridine-ferrichrome method; format: functional
Plasmodium falciparum [14] = assay: Plasmocidal activity against intraerythrocytic chloroquine-sensitive Plasmodium falciparum 3D7 infected in human O+ erythrocytes assessed as cessation of nuclear division measured as proportion of schizonts containing >2N nuclear content at IC90 after 96 hrs by SYBR Green I-based flow cytometry; format: functional
[15] = Inhibition of NP-40-mediated beta-hematin formation at >400 uM after 5 hrs by pyridine-ferrichrome method; format: functional; summary of the method: as §2
Plasmodium falciparum [16] = assay: Plasmocidal activity against intraerythrocytic early trophozoitic stage of chloroquine-sensitive Plasmodium falciparum 3D7 infected in human O+ erythrocytes assessed as non-progressive pyknotic phenotype with apparently dying morphology at IC90 measured over 48 hrs single lifecycle by Giemsa staining based microscopy; format: functional, organism-based
Plasmodium falciparum [17] = assay: Plasmocidal activity against intraerythrocytic chloroquine-sensitive Plasmodium falciparum 3D7 infected in human O+ erythrocytes assessed as cessation of nuclear division measured as proportion of rings/trophozoites containing 1N nuclear content at IC90 after 96 hrs by SYBR Green I-based flow cytometry
Plasmodium falciparum [18] = assay: Plasmocidal activity against intraerythrocytic chloroquine-sensitive Plasmodium falciparum 3D7 infected in human O+ erythrocytes assessed as irreversible inhibition of parasitic viability at IC90 pulsed with compound for 12 hrs followed by drug wash-out measured after 36 hrs by SYBR Green 1 based flow cytometry; format: functional
Summary of the method: (§3)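 Cultures were washed once in RPMI 1640 and diluted 1:40. Proliferation followed at set times over 36 h by SYBR Green I DNA fluorescence.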

Plasmodium falciparum [19] = assay: Plasmocidal activity against intraerythrocytic chloroquine-sensitive Plasmodium falciparum 3D7 infected in human O+ erythrocytes assessed as irreversible inhibition of parasitic viability at 10XIC90 pulsed with compound for 12 hrs followed by drug wash-out measured after 36 hrs by SYBR Green 1 based flow cytometry; format: functional, organism-based; summary of the method: as §3
Plasmodium falciparum [20] = assay: Plasmocidal activity against intraerythrocytic chloroquine-sensitive Plasmodium falciparum 3D7 infected in human O+ erythrocytes assessed as cessation of nuclear division measured as proportion of schizonts containing 2N nuclear content at IC90 after 96 hrs by SYBR Green I-based flow cytometry; format: functional
Plasmodium falciparum [21] = assay: Antiplasmodial activity against chloroquine-resistant Plasmodium falciparum Dd2; format: functional, organism-based

Compound	Ratio IC50 (Plasmodium falciparum [2])	IC50 (Plasmodium falciparum [3]) [nM]	IC50 (Plasmodium falciparum [4]) [nM]	GI50 (HepG2 [5]) [µM]	Selectivity Index [7]	IC50 (Plasmodium falciparum [8]) [nM]	further results
S=C(NCCCNCCCCNCCCNC(=S)NCc1ccccc1)NCc1ccccc1	–	–	–	–	–	–	GI50 at 48 h [1]: > 200 µM
O=C(NCCCNCCCCCCCNCCCNC(=O)NCC(c1ccccc1)c1ccccc1)NCC(c1ccccc1)c1ccccc1	1.4	–	–	–	–	–	–
O=C(NCCCNCCCCCCNCCCNC(=O)Nc1ccccc1)Nc1ccccc1	0.3	–	–	–	–	–	–
N=C(N)NCCCNCCCNCCCNC(=N)N	–	110000	147000	–	–	–	–
O=C(NCCCNCCCCCNCCCNC(=O)NCC(c1ccccc1)c1ccccc1)NCC(c1ccccc1)c1ccccc1	0.64	40	28	94.5	3375	18	Activity (Plasmodium falciparum [6]): Active; inhibition (Plasmodium falciparum [9]): Active
S=C(NCCCNCCCCCNCCCNC(=S)NCc1ccccc1)NCc1ccccc1	0.17	178	249	–	>5000	42	Activity (HepG2 [10]): 100%
S=C(NCCCNCCCCCNCCCNC(=S)NC(c1ccccc1)c1ccccc1)NC(c1ccccc1)c1ccccc1	0.51	75	68	44.8	659	35	inhibition (Plasmodium falciparum [11]): Active
O=C(NCCCNCCCCCCCNCCCNC(=O)NC(c1ccccc1)c1ccccc1)NC(c1ccccc1)c1ccccc1	1.7	–	–	–	–	–	GI50 at 48 h [1]: > 200 µM
O=C(NCCCNCCCCCNCCCNC(=O)NCc1ccccc1)NCc1ccccc1	0.22	593	793	1950	2456	171	inhibition [12]: inactive
S=C(NCCCNCCCCCNCCCNC(=S)NCC(c1ccccc1)c1ccccc1)NCC(c1ccccc1)c1ccccc1	1.18	56	40	52.2	1305	47	IC50 [13]: 16.7 µM
N=C(N)NCCCNCCCCNCCCNC(=N)N	–	14200	80000	–	–	–	–
O=C(NCCCNCCCCCNCCCNC(=O)NCCC(c1ccccc1)c1ccccc1)NCCC(c1ccccc1)c1ccccc1	1.2	56	30	153	5090	36	Activity (Plasmodium falciparum [14]): 2%; Activity (Plasmodium falciparum [6]): Active; inhibition [15]: Active; Activity (Plasmodium falciparum [16]): Active; Activity (Plasmodium falciparum [17]): 88%; inhibition (INH) (Plasmodium falciparum [18]): >40%; inhibition (Plasmodium falciparum [9]): Active; inhibition (Plasmodium falciparum [19]): Active; Activity (Plasmodium falciparum [20]): 10%
C(CCCNCCCNCC1CCCCCC1)CCCNCCCNCC1CCCCCC1	–	–	110	–	–	–	IC50 (Plasmodium falciparum [21]): 120 nM
O=C(NCCCNCCCCCNCCCNC(=O)NC(c1ccccc1)c1ccccc1)NC(c1ccccc1)c1ccccc1	0.43	65	47	240	5113	20	–
S=C(NCCCNCCCCCCNCCCNC(=S)NC(c1ccccc1)c1ccccc1)NC(c1ccccc1)c1ccccc1	1.2	–	–	–	–	–	GI50 at 48 h [1]: > 200 µM
O=C(NCCCNCCCCCCCNCCCNC(=O)NCCC(c1ccccc1)c1ccccc1)NCCC(c1ccccc1)c1ccccc1	1.13	–	–	–	–	–	–
S=C(NCCCNCCCCCNCCCNC(=S)NCCC(c1ccccc1)c1ccccc1)NCCC(c1ccccc1)c1ccccc1	0.54	62	76	50.6	666	41	inhibition (Plasmodium falciparum [11]): Active
O=C(NCCCNCCCCCNCCCNC(=O)Nc1ccccc1)Nc1ccccc1	0.2	177	246	–	>5000	49	Activity (HepG2 [10]): 100%
S=C(NCCCNCCCCCCNCCCNC(=S)NCc1ccccc1)NCc1ccccc1	1.9	–	–	–	–	–	GI50 at 48 h [1]: > 200 µM
N=C(N)NCCCNCCCCCCCNCCCNC(=N)N	–	70300	–	–	–	–	–

From ChEMBL document CHEMBL3596171, “Interrogating alkyl and arylalkylpolyamino (bis)urea and (bis)thiourea isosteres as potent antimalarial chemotypes against multiple lifecycle forms of Plasmodium falciparum parasites” (Bioorg Med Chem, 2015)
